# Compound activity from PubChem BioAssay.
# CR mimetic SO: caloric restriction mimetics inhibiting age-related superoxide in yeast. 330,000 tested, 0.18% active. superoxide response (% of plate mean), % at 10 µM. S. cerevisiae aged cells, superoxide DHE fluorescence; stronger effect = lower value. AID 2690;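 active = superoxide response under a set limit, about three screen SD below normal, cut at about 65% in these data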;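 note: yeast aged for seven days with compound at 30 °C before DHE staining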
# PglD DTNB: inhibitors of Campylobacter jejuni PglD acetyltransferase; AID 602405; purified PglD enzyme, DTNB colorimetric CoA detection; inhibition, % at 12.5 µM; 360,000 tested, 0.098% active; in the data active = inhibition above about 16%, passing the limit was not always enough
# Mot1-301 SUMO: inhibitors of SUMOylation pathway: yeast Mot1-301 growth rescue; S. cerevisiae Mot1-301 growth rescue, ATP luminescence, 38.5C; percent above DMSO median, 100 means doubled; growth rescue, % at 18.8 µM; 320,000 tested, 1% active;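 active = every valid replicate shows activation above 250% relative to neutral control wells; inactive = the rest, any valid replicate at or below 250%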
# rRNA inh HTS: selective bacterial rRNA inhibition in E. coli; E. coli WT GFP vs humanized-ribosome RFP mutants, fluorescence, 24 h; stronger effect = lower value; DMSO median 0, no signal -100; GFP signal change (wild-type ribosome), % (test concentration not listed); 350,000 tested, 1.6% active; AID 720706;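 active = significant combined selectivity score with lowered wild-type GFP, culture density cut under 30%, mutant RFP and density less affected; inactive = any of these conditions unmet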
# Cneo AK release: causes C. neoformans cell lysis; 360,000 tested, 0.2% active; lysis activity, % at 15 µM; AID 651654; adenylate kinase release luminescence, 4 h; normalised: neutral wells 0, clomiphene wells 100;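 active = mean lysis activity across replicates of at least 80%, whatever share of replicates individually reach that level; inactive = mean lysis activity below 80%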
#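 Assay system: C. neoformans cells. Amount: yeast cell density of 5 × 10^6 cells/mL. Technique: AK luminescence. Buffer or medium: YPD. Times: static 4 h at 37 °C with compound, 1 h detection. Dosing: single-point compound dose. Read-out: lysis from increased AK signal.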
# A number is an active result; 0 = inactive; - = not tested or not shown. Shown are actives, neighbours in structure and some others; about 2.2% of the full set was active somewhere.
SMILES,CR mimetic SO,PglD DTNB,Mot1-301 SUMO,rRNA inh HTS,Cneo AK release
CCCCn1c(=O)[nH]c(=O)c2c1nc(-c1ccc(-c3ccccc3)cc1)n2C,0,0,0,0,0
COc1ccc(/C=C/C(=O)Nc2cc(S(=O)(=O)N3CCOCC3)ccc2N2CCCC2)cc1OC,0,-,0,-22,-
O/N=C(/c1ccccc1)c1cc2cc(Br)cc(Br)c2o1,0,0,0,-22.9,0
CC[C@H]1CC=CC[C@H](C)Oc2ccccc2C(=O)N(C)[C@@H](C(C)C)C(=O)N1 (mixture of isomers),-,-,-,0,-
COc1ccc(C2/C(=C(/O)c3ccccc3)C(=O)C(=O)N2CCCN2CCOCC2)cc1 (stereo not given),0,0,0,0,0
COc1ccc(S(=O)(=O)Nc2ccc3c(c2)C(=O)N([C@H](C)CO)C[C@@H](C)[C@@H](CN(C)C)OCCCC[C@H](C)O3)cc1,-,0,-,0,0
COc1cc(OC)c(OC)cc1/C=C1\CC(C)C/C(=C\c2cc(OC)c(OC)cc2OC)C1=O (stereo not given),0,0,0,-22,0
Cc1ccccc1CSCC(=O)Nc1ccccc1F,0,0,0,-25,0
COc1ccc(N/C=C(\C#N)S(=O)(=O)c2ccc(OC)cc2)cc1,0,0,0,0,0
COc1cc(OC)cc(C(=O)NC(=S)N2CCCCCC2)c1,0,-,0,-31,-
CCN(CC)C(=O)Cn1c(=O)oc2ccccc21,0,-,389,0,-
COc1ccc(C)cc1NC(=O)CN1CCN(S(=O)(=O)c2ccc(C(C)C)cc2)CC1,0,0,0,-,0
O=C(CN1CCOCC1)N[C@@H]1CC[C@H](CCNC(=O)Nc2cc(F)ccc2F)O[C@@H]1CO,-,0,-,0,0
Oc1ccc2ccccc2c1CNc1ccccc1,-,0,-,-13,0
CNC(=S)NNC(=O)c1ccc(=O)n(Cc2cccc(C(F)(F)F)c2)c1,0,0,0,0,0
N#Cc1cccc(-c2ccc([C@@H]3[C@H](CO)N4CCCCN(S(=O)(=O)c5ccccc5)C[C@@H]34)cc2)c1,-,0,-,0,0
C[C@@H]1CCCCO[C@@H](CN(C)Cc2ccc3c(c2)OCO3)[C@@H](C)CN([C@H](C)CO)C(=O)c2cc(NS(=O)(=O)c3ccc(F)cc3)ccc2O1,-,0,-,0,113
CNC[C@@H]1Oc2c(NS(=O)(=O)c3ccc(Cl)cc3)cccc2C(=O)N([C@H](C)CO)C[C@H]1C,-,0,-,0,87.2
ClC1(Cl)CC1CSc1nnc(-c2ccncc2)o1 (stereo not given),0,0,0,-19.0,0
Cc1noc(C)c1S(=O)(=O)Nc1ccc2c(c1)C(=O)N([C@H](C)CO)C[C@@H](C)[C@H](CN(C)Cc1ccccc1)OCCCC[C@H](C)O2,-,0,-,0,101
O=C(NCCc1ccccc1)[C@@H]1[C@@H](CO)[C@@H]2Cn3c(cccc3=O)[C@H]1N2C(=O)C1CCC1,-,0,-,0,102
O=C(O)c1cccc2cc(-c3ccccc3)oc(=O)c12,0,0,0,0,0
Cc1onc(-c2c(F)cccc2Cl)c1C(=O)N1CCc2ccccc2C1,0,-,0,-,-
COCC(=O)Nc1ccc2c(c1)C(=O)N(C)C[C@H](OC)[C@H](C)CN(Cc1cccnc1)[C@H](C)CO2,-,0,-,0,0
C[C@H](O)C#Cc1cnc2c(c1)C(=O)N([C@H](C)CO)C[C@H](C)[C@H](CN(C)C(=O)c1ccccc1F)O2,-,0,-,0,0
SMILES,CR mimetic SO,PglD DTNB,Mot1-301 SUMO,rRNA inh HTS,Cneo AK release
COc1ccccc1C(=O)N1C[C@@H]2[C@H](c3ccccc31)[C@@H](CO)N2C(=O)Nc1ccccc1,-,0,-,0,0
NC(=O)N/N=C(/CCCCCC/C(=N\NC(N)=O)c1ccccc1)c1ccccc1,0,0,0,-26,0
Cn1c(C(C(=O)NCC2CCCO2)N(CCc2ccccc2)C(=O)Cn2nnc3ccccc32)nc2ccccc21 (stereo not given),0,0,0,-22.3,0
S=c1[nH]nc(-c2ccc(Br)cc2)n1-c1ccc2c(c1)OCCO2,0,-,0,-14.4,-
O=C(CN1CCN(c2ccc([N+](=O)[O-])cc2)CC1)Nc1nccs1,0,0,0,-,0
C[C@H]1CN([C@@H](C)CO)C(=O)c2cc(NC(=O)Nc3cccc4ccccc34)ccc2O[C@@H]1CN(C)S(=O)(=O)c1cn(C)cn1,-,0,-,0,0
O=C(NCc1ccccc1)c1nc2ccccc2s1,0,0,0,-30,0
CCSc1nc(N)nc2c1ncn2C1OC(CO)C(O)C1O (stereo not given),-,0,-,0,0
C[C@@H]1CN([C@@H](C)CO)C(=O)Cc2cc(NS(C)(=O)=O)ccc2O[C@@H]1CN(C)C(=O)Nc1ccc(F)cc1,-,0,-,0,0
Cc1ccc(S(=O)(=O)CNC(=S)c2ccc3ccccc3c2)cc1,0,0,0,-24.4,0
O=C1NC[C@H](CCCCN2C[C@H](Cc3ccccc3)N(CCc3ccc(O)cc3)C(=O)C2=O)N(CCc2ccccc2)C1=O,-,-,-,-18,-
N#C[C@H]1C(O)C(O)c2ccccc2N1C(=O)c1ccccc1 (stereo not given in full),0,0,716.3,0,0
CCOC(=O)CNC(=S)N(Cc1ccccc1)Cc1cccs1,0,0,0,-26,0
CC(C)C#Cc1cnc2c(c1)C(=O)N([C@H](C)CO)C[C@@H](C)[C@H](CN(C)C(=O)Cc1ccccn1)O2,-,0,-,0,0
Cc1ccc(S(=O)(=O)N(C)C[C@H]2OCCCC[C@H](C)Oc3ccc(NS(=O)(=O)c4ccc(Cl)cc4)cc3C(=O)N([C@H](C)CO)C[C@H]2C)cc1,-,0,-,0,0
C[C@@H](O)CC(=O)O,0,0,0,0,0
C/C(=N/OC(=O)C1CC1c1ccccc1)c1ccccc1 (stereo not given),0,-,0,-20.9,-
COc1ccc(C2=NS(=O)(=O)N(C)C(C(=O)NC(C)c3ccccc3)=C2)cc1OC (stereo not given),0,0,0,0,0
Nc1nonc1-n1nnc(C(=O)N/N=C/c2ccc(OCc3ccccc3F)cc2)c1CNc1ccccc1,0,0,0,0,0
COc1ccc(NC(=O)Nc2ccc3c(c2)C(=O)N([C@@H](C)CO)C[C@@H](C)[C@H](CN(C)C(=O)Nc2ccccc2)O3)cc1,-,0,-,0,0
C/C=C/c1cnc2c(c1)C(=O)N([C@H](C)CO)C[C@@H](C)[C@H](CN(C)C(=O)NC1CCCCC1)O2,-,0,-,0,0
O=C(Nc1cccc(Cl)c1)N[C@@H]1CC[C@H](CCNC(=O)C2CCCCC2)O[C@@H]1CO,-,0,-,0,0
COc1ccc(CN(C)C[C@@H]2Oc3ccc(NC(=O)Cn4cnnn4)cc3CC(=O)N([C@H](C)CO)C[C@@H]2C)cc1,-,0,-,0,0
O=C(C[C@H]1CC[C@@H]2[C@H](COC[C@@H](O)CN2C(=O)c2cnccn2)O1)NCc1ccc(Oc2ccccc2)cc1,-,0,-,0,105
NNC(=O)c1oc2nc(-c3ccco3)cc(-c3ccco3)c2c1N,0,0,0,-14,0
Cc1cc(C)cc(C(=O)Nc2ccc3[nH]c(=O)[nH]c3c2)c1,0,-,0,0,-
O=C(NCCc1ccccc1)[C@@H]1[C@@H](CO)[C@@H]2Cn3c(cccc3=O)[C@H]1N2C(=O)C1CC1,-,0,-,0,0
